From ChEMBL document CHEMBL3046104, “Antifeedant diterpenoids against Tribolium castaneum from the stems and twigs of Ceriops tagal (Rhizophoraceae)” (Molecules, 2011)
Each block holds one compound with its values, some of them ahead of it.

Assays:
Tribolium castaneum [1] = test: Antifeedant activity against Tribolium castaneum (red flour beetle) assessed as reduction of food consumption at 300 ppm after 3 days by flour disk bioassay relative to control; assay type: functional
Method in brief: (§1)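 Adult T. castaneum from a lab colony kept in the dark at 28–30 °C, 70%–80% RH, starved 24 h. Treated flour disks (36–39 mg) air-dried overnight, then equilibrated 48 h at 28–30 °C. Twenty unsexed, group-weighed adults per vial for 3 days; uneaten disk weighed against controls. Insect-free treated vials corrected for solvent evaporation. Six replicates; 10–1000 ppm; EC50 by linear regression.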

Tribolium castaneum [2] = test: Antifeedant activity against Tribolium castaneum (red flour beetle) assessed as reduction of food consumption at 10 ppm after 3 days by flour disk bioassay relative to control; assay type: functional; method in brief: as §1
Tribolium castaneum [3] = test: Antifeedant activity against Tribolium castaneum (red flour beetle) assessed as reduction of food consumption at 1000 ppm after 3 days by flour disk bioassay relative to control; assay type: functional; method in brief: as §1
Tribolium castaneum [4] = test: Antifeedant activity against Tribolium castaneum (red flour beetle) assessed as reduction of food consumption at 100 ppm after 3 days by flour disk bioassay relative to control; assay type: functional; method in brief: as §1
Tribolium castaneum [5] = test: Antifeedant activity against Tribolium castaneum (red flour beetle) assessed as reduction of food consumption after 3 days by flour disk bioassay relative to control; assay type: functional, organism-based; method in brief: as §1
Tribolium castaneum [6] = test: Antifeedant activity against Tribolium castaneum (red flour beetle) assessed as reduction of food consumption at 30 ppm after 3 days by flour disk bioassay relative to control; assay type: functional; method in brief: as §1

EC50 (Tribolium castaneum [5]): 375.3 ppm
SMILES: C=C[C@@]1(C)CC[C@@]2(C)[C@@H](CC[C@@]3(C)[C@@H]2C=C(O)C(=O)[C@@]32CO2)C1 [TAGALSIN A]
level, % of control (Tribolium castaneum [1]): 53.15%
level, % of control (Tribolium castaneum [2]): 97.56%
level, % of control (Tribolium castaneum [3]): 40.05%
level, % of control (Tribolium castaneum [4]): 73.43%
level, % of control (Tribolium castaneum [6]): 88.28%

EC50 (Tribolium castaneum [5]): 277.6 ppm
SMILES: C=C[C@@]1(C)CC[C@@]2(C)[C@@H](CC[C@@]3(C)[C@@H]2C=C(O)C(=O)[C@]32CO2)C1 [TAGALSIN B]
level, % of control (Tribolium castaneum [1]): 47.65%
level, % of control (Tribolium castaneum [2]): 95.23%
level, % of control (Tribolium castaneum [3]): 38.85%
level, % of control (Tribolium castaneum [4]): 65.32%
level, % of control (Tribolium castaneum [6]): 84.17%

EC50 (Tribolium castaneum [5]): 285.4 ppm
SMILES: C=C[C@@]1(C)CC[C@@]2(C)[C@@H](CC[C@](C)(C(C)=O)[C@@H]2CC(=O)O)C1 [TAGALSIN H]
level, % of control (Tribolium castaneum [1]): 49.12%
level, % of control (Tribolium castaneum [2]): 92.86%
level, % of control (Tribolium castaneum [3]): 35.41%
level, % of control (Tribolium castaneum [4]): 63.26%
level, % of control (Tribolium castaneum [6]): 73.72%

SMILES: CC(=O)O[C@@H]1C[C@H](O)[C@@]23CO[C@@H](O)[C@]1(C)[C@@H]2C[C@@H](O)[C@]1(C)[C@@H]3C(=O)[C@H](OC(C)=O)[C@@]2(C)[C@H](c3ccoc3)C[C@H]3O[C@]321 [TOOSENDANIN]
EC50 (Tribolium castaneum [5]): 66 ppm
